Data from paper PMC9652259 (Clinical Pharmacokinetics, 2022).

Tests used:
[1] = co-administration with probenecid, healthy subjects ref 12; cited from earlier work
[2] = molecular target: cytochrome P450 (CYP) 3A4 (Homo sapiens, UniProt P08684); test: In vitro metabolism: enzyme responsible; assay type: in vitro ADME; settings: in vitro studies
UGT1A4 = molecular target: T1, UGT1A4 (Homo sapiens, UniProt P22310); test: UGT substrate / metabolite formation; assay type: in vitro ADME; settings: generates ZAAD-1006a
T1 sequence (P22310 29-534): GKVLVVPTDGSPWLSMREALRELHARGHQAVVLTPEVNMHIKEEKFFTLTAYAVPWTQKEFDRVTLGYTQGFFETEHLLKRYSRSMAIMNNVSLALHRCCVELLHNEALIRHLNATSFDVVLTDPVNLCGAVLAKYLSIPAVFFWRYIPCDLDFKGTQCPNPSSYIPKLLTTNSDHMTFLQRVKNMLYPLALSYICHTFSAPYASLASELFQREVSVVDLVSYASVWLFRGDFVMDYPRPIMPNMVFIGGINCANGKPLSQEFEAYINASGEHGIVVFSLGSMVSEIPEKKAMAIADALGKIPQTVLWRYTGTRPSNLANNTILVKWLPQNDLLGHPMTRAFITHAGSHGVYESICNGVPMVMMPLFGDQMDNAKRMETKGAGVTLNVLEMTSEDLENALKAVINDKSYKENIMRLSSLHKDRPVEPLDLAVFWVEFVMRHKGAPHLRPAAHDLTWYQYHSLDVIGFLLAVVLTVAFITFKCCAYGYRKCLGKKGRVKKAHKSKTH

Rifampin = assay type: in vivo, human
How it was run: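 Crossover in healthy adults (18–60 y, BMI 18–30 kg/m2) with a 10-day washout. Single oral 600 mg dose given alone or with rifampin 600 mg (2 × 300 mg capsules), taken with 240 mL water after at least 8–10 h fasting and 4 h further fasting. Plasma was measured by LC-MS/MS (30–3750 ng/mL). ANOVA (treatment, period, sequence, subject within sequence) on log Cmax/AUC∞ gave 90% CIs.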

Esomeprazole = assay type: in vivo, human; settings: for AUC(0-inf) / Cmax: human, plasma, oral, Geometric LS mean, ANOVA
How it was run: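 Healthy adults (18–60 y, BMI 18–30 kg/m2) in an open-label randomized two-period crossover with a 10-day washout. Single 600 mg oral dose (3 × 200 mg capsules) alone or with esomeprazole 40 mg, fasted at least 8–10 h plus 4 h post-dose. Plasma was assayed by LC-MS/MS (30–3750 ng/mL). ANOVA on ln Cmax/AUC∞ gave 90% CIs of geometric LS mean ratios.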

Solubility versus pH = assay type: physicochemical; settings: dependence on pH
[3] = Four phase I DDI studies overall; assay type: in vivo, human
How it was run: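 Across four crossover studies, healthy subjects received a single 600 mg oral dose fasted. Tmax came from plasma LC-MS/MS profiles, with BLQ values set to zero or missing by position. Safety covered adverse events, physical examination, vital signs, 12-lead ECG and laboratory tests. The investigator graded severity and causality. Analysis was descriptive over all subjects dosed at least once.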

Probenecid = assay type: in vivo, human
How it was run: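 Two-treatment crossover in healthy subjects (18–60 y, BMI 18–32 kg/m2) with a 17-day washout. A 600 mg oral capsule dose was given alone or with probenecid 500 mg tablet, after fasting at least 8–10 h and for 4 h post-dose. Plasma was collected through 312 h and measured by LC-MS/MS. Ratios came from ANOVA of ln-transformed Cmax and AUC∞ with 90% CIs.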

Itraconazole = assay type: in vivo, human
How it was run: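 Healthy adults (18–60 y) in a two-treatment crossover with a 10-day washout. Single 600 mg oral dose given alone or with itraconazole 200 mg oral solution, with overnight fast (at least 8–10 h) and 4 h post-dose fast. Sampling extended to 312 h. Plasma was quantified by validated LC-MS/MS. ANOVA of log-transformed Cmax and AUC∞ gave two-sided 90% CIs of geometric LS mean ratios.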

OAT1 = molecular target: T2, OAT1 (Homo sapiens, UniProt Q4U2R8); test: In vitro OAT1 substrate assessment; assay type: in vitro ADME; settings: in vitro data
T2 sequence (Q4U2R8 1-563): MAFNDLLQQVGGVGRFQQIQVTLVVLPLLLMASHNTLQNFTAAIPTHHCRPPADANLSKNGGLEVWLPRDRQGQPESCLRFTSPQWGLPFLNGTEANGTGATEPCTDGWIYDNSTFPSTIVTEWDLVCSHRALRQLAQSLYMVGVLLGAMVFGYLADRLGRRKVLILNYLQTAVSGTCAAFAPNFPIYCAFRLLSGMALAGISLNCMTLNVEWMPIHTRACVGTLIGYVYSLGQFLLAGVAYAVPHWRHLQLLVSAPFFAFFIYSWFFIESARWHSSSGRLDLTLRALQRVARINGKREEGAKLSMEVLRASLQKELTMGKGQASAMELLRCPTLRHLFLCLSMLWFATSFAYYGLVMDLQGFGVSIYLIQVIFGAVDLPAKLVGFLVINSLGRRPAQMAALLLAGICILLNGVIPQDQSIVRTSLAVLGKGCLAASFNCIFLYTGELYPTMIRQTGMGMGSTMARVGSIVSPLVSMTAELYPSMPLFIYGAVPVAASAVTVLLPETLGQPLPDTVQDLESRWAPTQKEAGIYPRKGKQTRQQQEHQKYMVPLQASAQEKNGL

CYP3A4 = CYP3A4 (Homo sapiens, UniProt P08684); test: In vitro mechanism-based inactivation of CYP3A4; assay type: biochemical
Chain of CYP3A4 (P08684 whole entry): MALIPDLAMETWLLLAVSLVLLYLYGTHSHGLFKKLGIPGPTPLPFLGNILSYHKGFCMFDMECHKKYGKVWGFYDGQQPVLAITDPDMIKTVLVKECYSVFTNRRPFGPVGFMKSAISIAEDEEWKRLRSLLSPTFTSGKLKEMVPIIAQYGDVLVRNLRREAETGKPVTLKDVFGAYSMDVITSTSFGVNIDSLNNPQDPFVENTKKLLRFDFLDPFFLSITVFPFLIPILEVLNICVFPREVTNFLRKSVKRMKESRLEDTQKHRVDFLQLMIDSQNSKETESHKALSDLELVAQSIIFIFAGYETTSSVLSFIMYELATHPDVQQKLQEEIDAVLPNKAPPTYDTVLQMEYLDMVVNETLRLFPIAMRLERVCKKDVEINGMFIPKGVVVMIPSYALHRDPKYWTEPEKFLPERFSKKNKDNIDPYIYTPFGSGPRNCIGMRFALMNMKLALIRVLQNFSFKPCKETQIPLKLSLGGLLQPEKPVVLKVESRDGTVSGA

[4] = co-administered with rifampin vs alone
[5] = pexidartinib + rifampin vs pexidartinib alone
[6] = co-administered with esomeprazole vs alone
[7] = pexidartinib + esomeprazole vs pexidartinib alone
[8] = pexidartinib + probenecid vs pexidartinib alone
[9] = co-administered with itraconazole vs alone
[10] = pexidartinib + itraconazole vs pexidartinib alone

Chain of cytochrome P450 (CYP) 3A4 (P08684 whole entry): as above

Compound: CCCc1nc(C(C)(C)O)c(C(=O)O)n1Cc1ccc(-c2ccccc2-c2nnn[nH]2)cc1 [olmesartan]
- increase in AUC [1]: approximately 50%

Compound: FC(F)(F)c1ccc(CNc2ccc(Cc3c[nH]c4ncc(Cl)cc34)cn2)cn1 [Pexidartinib]
- enzyme responsible for metabolism [2]: cytochrome P450 (CYP) 3A4 as the main enzyme
- UGT1A4 substrate (UGT1A4): substrate of the UGT1A4 enzyme
- decrease in AUC∞ (Rifampin; [4]): ~63%
- decrease in Cmax (Rifampin; [4]): approximately 33%
- subjects who experienced a TEAE (Rifampin; grade 1 diarrhea): single
- AUC∞, Geometric LS mean ratio (90% CI) (Rifampin; [5]): 37.0 (30.6–44.8) %
- Cmax, Geometric LS mean ratio (90% CI) (Rifampin; [5]): 67.1 (53.1–84.8) %
- decrease in AUC∞ (Esomeprazole; [6]): ~47%
- decrease in Cmax (Esomeprazole; [6]): approximately 55%
- AUC(0-inf) (Esomeprazole; 600 mg, pexidartinib alone): 104000 ng·h/mL
- Cmax (Esomeprazole; 600 mg, pexidartinib alone): 6430 ng/mL
- AUC(0-inf) (Esomeprazole; pexidartinib + esomeprazole): 55400 ng·h/mL
- Cmax (Esomeprazole; pexidartinib + esomeprazole): 2920 ng/mL
- AUC∞, Geometric LS mean ratio (90% CI) (Esomeprazole; [7]): 53.1 (47.4–59.3) %
- Cmax, Geometric LS mean ratio (90% CI) (Esomeprazole; [7]): 45.4 (36.8–55.9) %
- solubility (Solubility versus pH): decreases as pH increases
- severity of treatment-emergent adverse events (TEAEs) ([3]; all four studies): grade 1 or 2
- Tmax ([3]; human, plasma, oral): 2 to 3 h
- subjects who experienced a TEAE (Probenecid; N = 16): Eight
- effect on Cmax (Probenecid; co-administered with probenecid vs alone): unchanged
- subjects with TEAE considered study drug related (Probenecid; in vivo): four
- AUC∞, Geometric LS mean ratio (90% CI) (Probenecid; [8]): 159.8 (143.4–178.0) %
- Cmax, Geometric LS mean ratio (90% CI) (Probenecid; [8]): 105.8 (92.4–121.0) %
- subjects who experienced a TEAE (Itraconazole; N = 16): nine
- increase in AUC∞ (Itraconazole; [9]): ~73%
- increase in Cmax (Itraconazole; [9]): approximately 48%
- AUC∞, Geometric LS mean ratio (90% CI) (Itraconazole; [10]): 173.0 (160.7–186.3) %
- Cmax, Geometric LS mean ratio (90% CI) (Itraconazole; [10]): 148.3 (127.8–172.0) %
- subjects with TEAE assessed as related to the study drug (Itraconazole; pexidartinib or itraconazole): seven
- substrate for OAT1 (OAT1): not a substrate for OAT1
- KI (inactivation) (CYP3A4): 4.01 µM
- kinact (CYP3A4): 0.000377 s⁻¹
